pIC50: −log10 of the molar value. The source made the active and inactive calls. The rule behind the calls is not given here.
Columns and labels:
Plasma [1] = assay: Antiplatelet activity in […] assessed as inhibition of thrombin-induced platelet aggregation at 1 to 10 uM by light transmission aggregometry; assay type: functional; settings: Homo sapiens, dose 1-10 µM
Prothrombin [2] = biological target: T1, Prothrombin (Homo sapiens, UniProt P00734); assay: Inhibition of human coagulation factor thrombin using Boc-Val-Pro-Arg-AMC as fluorogenic substrate at 100 nM measured at 1 min interval for 1 hr by fluorometric assay relative to control
Summary of the method: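 Screening of crude microscale amide-coupling products. Conversion was measured by 1H NMR and product content normalised to 76 µmol/L in DMSO, then tested at 1 µM and 100 nM in the fluorogenic FXIIa or thrombin assay. A 0-conversion reaction served as blank. Percent inhibition is from triplicates.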

Plasma [3] = assay: Antiplatelet activity in […] assessed as inhibition of MDA-MB-231-induced platelet aggregation at 1 uM by light transmission aggregometry; assay type: functional; settings: Homo sapiens
Plasma [4] = assay: Antiplatelet activity in human platelet-rich plasma assessed as inhibition of thrombin induced platelet activation by measuring reduction in ATP release preincubated for 20 mins followed by thrombin addition and measured after 10 mins by luciferin-based luminescence assay; assay type: functional, cell-free; settings: time 30.0 min
Summary of the method: (§1)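 Platelet activation measured as dense-granule ATP release by firefly luciferase bioluminescence. Compound-treated platelets were activated with MDA-MB-231 cells, thrombin or TRAP-6. TRAP-6-induced signal was set as 100%. Triplicate, mean ± SD.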

Coagulation factor XI = Coagulation factor XI (Homo sapiens, UniProt P03951); assay: Inhibition of human coagulation factor XIA using Mes-dArg-Pro-Arg-AMC as fluorogenic substrate measured at 1 min interval for 1 hr by fluorometric assay
Chain of Coagulation factor XI (P03951 19-387 limits assumed): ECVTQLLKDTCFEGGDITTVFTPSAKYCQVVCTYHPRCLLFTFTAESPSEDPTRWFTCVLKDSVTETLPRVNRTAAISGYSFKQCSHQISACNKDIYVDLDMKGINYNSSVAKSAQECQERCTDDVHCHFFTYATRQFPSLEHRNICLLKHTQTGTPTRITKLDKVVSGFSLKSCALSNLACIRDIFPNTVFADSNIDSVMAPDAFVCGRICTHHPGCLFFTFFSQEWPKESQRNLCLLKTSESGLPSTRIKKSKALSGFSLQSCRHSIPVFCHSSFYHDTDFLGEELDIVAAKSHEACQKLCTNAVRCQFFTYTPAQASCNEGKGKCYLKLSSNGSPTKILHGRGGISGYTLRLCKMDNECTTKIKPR
Chain of Coagulation factor XI (P03951 388-625 limits assumed): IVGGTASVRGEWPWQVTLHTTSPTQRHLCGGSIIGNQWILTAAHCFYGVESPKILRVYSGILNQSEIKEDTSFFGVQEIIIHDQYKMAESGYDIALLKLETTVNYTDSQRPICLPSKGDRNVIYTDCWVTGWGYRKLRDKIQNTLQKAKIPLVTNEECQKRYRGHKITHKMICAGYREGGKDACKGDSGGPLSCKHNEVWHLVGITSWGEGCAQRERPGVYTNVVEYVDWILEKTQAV

Plasma [5] = assay: Antiplatelet activity in human platelet-rich plasma assessed as inhibition of TRAP6 induced platelet activation by measuring reduction in ATP release at 1 uM preincubated for 20 mins followed by TRAP6 addition and measured after 10 mins by luciferin-based luminescence assay; assay type: functional, cell-free; settings: time 30.0 min; summary of the method: as §1
Plasma [6] = assay: Antiplatelet activity in human platelet-rich plasma assessed as inhibition of TRAP6 induced platelet activation by measuring reduction in ATP release at 10 uM preincubated for 20 mins followed by TRAP6 addition and measured after 10 mins by luciferin-based luminescence assay; assay type: functional, cell-free; settings: time 30.0 min; summary of the method: as §1
Plasma [7] = assay: Antiplatelet activity in […] assessed as inhibition of MDA-MB-231-induced platelet aggregation by light transmission aggregometry; assay type: functional; settings: Homo sapiens, dose 0.1-10 µM
[8] = biological target: T2, Coagulation factor XII (Homo sapiens) (UniProt P00748); assay: Binding affinity to human plasma coagulation factor XIIA assessed as compound-adduct formation at molar ratio of 1:20 preincubated for 4 mins followed by desalination and measured after 120 mins by SEC/ESI-TOF mass spectra analysis; assay type: cell-free
T2 sequence (whole entry): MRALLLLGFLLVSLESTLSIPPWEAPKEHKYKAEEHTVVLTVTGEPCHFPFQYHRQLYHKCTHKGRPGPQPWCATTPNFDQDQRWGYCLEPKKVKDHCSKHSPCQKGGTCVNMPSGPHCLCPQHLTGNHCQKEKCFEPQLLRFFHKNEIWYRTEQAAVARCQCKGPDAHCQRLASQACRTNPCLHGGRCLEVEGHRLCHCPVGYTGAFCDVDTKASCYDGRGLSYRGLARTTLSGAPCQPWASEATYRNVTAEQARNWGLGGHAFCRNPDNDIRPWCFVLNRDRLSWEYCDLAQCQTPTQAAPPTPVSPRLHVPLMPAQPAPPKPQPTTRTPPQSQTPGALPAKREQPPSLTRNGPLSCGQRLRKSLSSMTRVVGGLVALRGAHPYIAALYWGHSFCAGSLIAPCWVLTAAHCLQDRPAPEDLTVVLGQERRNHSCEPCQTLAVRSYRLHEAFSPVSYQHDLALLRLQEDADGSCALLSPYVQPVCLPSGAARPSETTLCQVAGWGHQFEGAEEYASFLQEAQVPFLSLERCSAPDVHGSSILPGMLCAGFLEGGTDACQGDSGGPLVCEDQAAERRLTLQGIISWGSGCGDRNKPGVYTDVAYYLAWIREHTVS
Summary of the method: (§2)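 β-FXIIa incubated with inhibitor at a 1:20 molar ratio, then size-exclusion chromatography coupled to ESI-MS to measure the mass of enzyme–inhibitor complexes. Further runs checked complex stability to probe reversibility.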

Coagulation factor X [9] = biological target: T3, Coagulation factor X (Homo sapiens, UniProt P00742); assay: Inhibition of human coagulation factor Xa using Boc-Ile-Glu-Gly-Arg-AMC as fluorogenic substrate at 5 uM measured at 1 min interval for 1 hr by fluorometric assay relative to control
T3 sequence (P00742 41-179 limits assumed): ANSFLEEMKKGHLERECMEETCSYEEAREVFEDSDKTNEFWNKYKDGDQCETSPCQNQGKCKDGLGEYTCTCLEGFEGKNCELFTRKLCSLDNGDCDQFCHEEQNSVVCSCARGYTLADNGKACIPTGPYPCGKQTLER
T3 sequence (P00742 235-488 limits assumed): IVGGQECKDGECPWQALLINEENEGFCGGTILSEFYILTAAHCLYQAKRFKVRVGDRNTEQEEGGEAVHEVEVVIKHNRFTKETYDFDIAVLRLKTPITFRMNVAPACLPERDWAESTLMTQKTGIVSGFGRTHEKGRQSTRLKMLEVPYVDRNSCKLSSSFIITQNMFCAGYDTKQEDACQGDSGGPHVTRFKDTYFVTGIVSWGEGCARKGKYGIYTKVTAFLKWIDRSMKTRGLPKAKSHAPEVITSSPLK

Plasma [10] = assay: Antiplatelet activity in human platelet-rich plasma assessed as inhibition of MDA-MB-231 induced platelet activation by measuring reduction in ATP release preincubated for 20 mins followed by tumor cell addition and measured after 30 mins by luciferin-based luminescence assay; assay type: functional, cell-free; settings: time 50.0 min; summary of the method: as §1
[11] = biological target: T2, Coagulation factor XII (Homo sapiens); assay: Binding affinity to human plasma coagulation factor XIIA assessed as compound-adduct formation by measuring change in molecular mass at molar ratio of 1:20 measured after 4 mins by SEC/ESI-TOF mass spectra analysis; assay type: cell-free; summary of the method: as §2
Prothrombin [12] = biological target: T1, Prothrombin; assay: Inhibition of human coagulation factor alpha-thrombin using Boc-Val-Pro-Arg-AMC as fluorogenic substrate measured at 1 min interval for 1 hr by fluorometric assay
Monoglyceride lipase = biological target: T4, Monoglyceride lipase (Homo sapiens, UniProt Q99685); assay: Inhibition of human recombinant MAGL using 1,3-dihydroxypropan-2-yl 4-pyren-1-ylbutanoate as substrate measured after 45 mins by reverse-phase HPLC-based fluorescence assay
T4 sequence (Q99685 whole entry): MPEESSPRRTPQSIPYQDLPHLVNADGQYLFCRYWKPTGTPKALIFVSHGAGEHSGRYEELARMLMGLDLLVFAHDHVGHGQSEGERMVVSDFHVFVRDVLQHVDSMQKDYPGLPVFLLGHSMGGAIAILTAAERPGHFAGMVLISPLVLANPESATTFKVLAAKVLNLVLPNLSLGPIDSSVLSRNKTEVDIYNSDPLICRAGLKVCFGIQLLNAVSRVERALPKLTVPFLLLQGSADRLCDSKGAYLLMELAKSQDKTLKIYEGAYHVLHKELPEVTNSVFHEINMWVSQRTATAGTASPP

Plasma [13] = assay: Antiplatelet activity in […] assessed as inhibition of TRAP6-induced platelet aggregation at 0.1 to 10 uM by light transmission aggregometry; assay type: functional; settings: Homo sapiens, dose 0.1-10 µM
Coagulation factor X [14] = biological target: T3, Coagulation factor X; assay: Inhibition of human coagulation factor Xa using Boc-Ile-Glu-Gly-Arg-AMC as fluorogenic substrate measured at 1 min interval for 1 hr by fluorometric assay
Homo sapiens = organism: Homo sapiens; assay: Selectivity index, ratio of IC50 for inhibition of human coagulation factor alpha-thrombin using Boc-Val-Pro-Arg-AMC as fluorogenic substrate to IC50 for inhibition of human coagulation factor XIIA using Boc-Gln-Gly-Arg-AMC as fluorogenic substrate incubated for 1 hr by fluorometric assay
Plasma [15] = assay: Antiplatelet activity in […] assessed as inhibition of MDA-MB-231-induced platelet aggregation at 0.1 to 10 uM by light transmission aggregometry; assay type: functional; settings: Homo sapiens, dose 0.1-10 µM

Nc1nc(-c2ccccn2)nn1C(=O)c1ccc2ccccc2c1
inhibition (Plasma [1]): Active
inhibition (Prothrombin [2]): 55%
inhibition (Plasma [3]): Active
inhibition (Plasma [4]): Dose-dependent effect
pIC50 (Coagulation factor XI): < 5.30
inhibition (Plasma [5]): inactive
inhibition (Plasma [6]): Active
inhibition (Plasma [7]): Dose-dependent effect
Activity [8]: inactive
inhibition (Coagulation factor X [9]): 48%
inhibition (Plasma [10]): Dose-dependent effect
Activity [11]: 154 Da
pIC50 (Prothrombin [12]): 7.57
pIC50 (Monoglyceride lipase): < 5.30
inhibition (Plasma [13]): inactive

Nc1nc(-c2ccccn2)nn1C(=O)c1cccc2ccccc12
inhibition (Prothrombin [2]): 13%
pIC50 (Coagulation factor XI): < 5.30
pIC50 (Coagulation factor X [14]): < 5.30
Ratio IC50 (Homo sapiens): 13
inhibition (Plasma [15]): inactive
pIC50 (Prothrombin [12]): 6.43
pIC50 (Monoglyceride lipase): < 5.30
